From ChEMBL document CHEMBL1773046, “Isoprenylated flavonoids and adipogenesis-promoting constituents from Morus nigra” (2011)
The source made the active and inactive calls. No cut-off for these calls is given here.

Experiments:
3T3-L1 [1] = experiment: Induction of mouse 3T3L1 cell differentiation assessed as increase in accumulation of intracellular lipid droplet at 25 uM by Oil red O staining; format: functional, cell-based
In short: (§1)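 Following 8-day differentiation with compound applied from induction (insulin/dexamethasone/IBMX, then insulin maintenance), intracellular lipid droplets visualized by Oil Red O staining and photographed.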

3T3-L1 [2] = experiment: Induction of adipogenesis in mouse 3T3L1 cells assessed as increase in triglyceride level at 25 uM after 8 days relative to control; format: functional
In short: (§2)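 Differentiation protocol: confluent 3T3-L1 cells held 2 days, then induced with insulin (2 μg/mL), dexamethasone (1 μM) and IBMX (0.125 mM) in 10% FBS/DMEM, then maintained with insulin. Compound present from induction for 8 days. Cellular triglyceride quantified with an enzymatic kit and compared with untreated control.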

3T3-L1 [3] = experiment: Induction of GLUT4 gene expression in mouse 3T3L1 cells assessed as increase in mRNA level at 10 uM by qRT-PCR analysis; format: functional, cell-based
In short: (§3)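 3T3-L1 cells grown in DMEM/10% NCS at 37 °C, 5% CO2. Two days post-confluence, differentiation induced with 2 μg/mL insulin, 1 μM dexamethasone and 0.125 mM IBMX in 10% FBS/DMEM, then kept in 10% FBS/DMEM plus 2 μg/mL insulin. Compound added at induction and left 8 days. Cells then harvested for target protein (RIPA lysate, immunoblot) or mRNA (TRIzol RNA, RT-qPCR).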

3T3-L1 [4] = experiment: Induction of aP2 gene expression in mouse 3T3L1 cells assessed as increase in aP2 protein level at 6.25 uM by Western blot analysis; format: functional, cell-based; in short: as §3
3T3-L1 [5] = experiment: Induction of adipogenesis in mouse 3T3L1 cells assessed as increase in triglyceride level at 50 uM after 8 days relative to control; format: functional; in short: as §2
3T3-L1 [6] = experiment: Induction of aP2 gene expression in mouse 3T3L1 cells assessed as increase in aP2 protein level at 12.5 uM by Western blot analysis; format: functional, cell-based; in short: as §3
3T3-L1 [7] = experiment: Induction of GLUT4 gene expression in mouse 3T3L1 cells assessed as increase in GLUT4 protein level at 6.25 uM by Western blot analysis; format: functional, cell-based; in short: as §3
3T3-L1 [8] = experiment: Induction of GLUT4 gene expression in mouse 3T3L1 cells assessed as increase in GLUT4 protein level at 12.5 uM by Western blot analysis; format: functional, cell-based; in short: as §3
3T3-L1 [9] = experiment: Induction of adipogenesis in mouse 3T3L1 cells assessed as increase in triglyceride level at 12.5 uM after 8 days relative to control; format: functional; in short: as §2
3T3-L1 [10] = experiment: Induction of aP2 gene expression in mouse 3T3L1 cells assessed as increase in mRNA level at 10 uM by qRT-PCR analysis; format: functional, cell-based; in short: as §3
3T3-L1 [11] = experiment: Induction of mouse 3T3L1 cell differentiation assessed as increase in accumulation of intracellular lipid droplet at 1 uM by Oil red O staining; format: functional, cell-based; in short: as §1
3T3-L1 [12] = experiment: Induction of adipogenesis in mouse 3T3L1 cells assessed as increase in triglyceride level at 1 uM after 8 days relative to control; format: functional; in short: as §2

CC(C)=CC[C@]12Oc3cc4c(c(O)c3C(=O)[C@@]1(O)Oc1cc(O)ccc12)C[C@@H](C(C)(C)O)O4
Activity (3T3-L1 [1]): inactive

CC(C)=CCc1c(-c2ccc(O)cc2O)oc2c3c(cc(O)c2c1=O)O[C@H](C)C3(C)C [NIGRASIN H]
Activity (3T3-L1 [2]): 143.94%
Activity (3T3-L1 [3]): Active
Activity (3T3-L1 [4]): Active
Activity (3T3-L1 [5]): 203.39%
Activity (3T3-L1 [1]): Active
Activity (3T3-L1 [6]): Active
Activity (3T3-L1 [7]): Active
Activity (3T3-L1 [8]): Active
Activity (3T3-L1 [9]): 102.16%
Activity (3T3-L1 [10]): Active

CC(C)=CC[C@]12Oc3cc4c(c(O)c3C(=O)[C@@]1(O)Oc1cc(O)ccc12)C[C@H](O)C(C)(C)O4
Activity (3T3-L1 [1]): inactive

CC(C)=CCc1c(O)cc2oc(-c3ccc(O)cc3O)c(CC=C(C)C)c(=O)c2c1O
Activity (3T3-L1 [1]): inactive

CC(C)=CCC/C(C)=C/CC/C(C)=C/C[C@@]12Oc3cc(O)cc(O)c3C(=O)[C@]1(O)Oc1cc(O)ccc12
Activity (3T3-L1 [1]): inactive

CC(C)=CC[C@]12Oc3cc4c(c(O)c3C(=O)[C@@]1(O)Oc1cc(O)ccc12)C[C@H](C(C)(C)O)O4
Activity (3T3-L1 [1]): inactive

CN(CCOc1ccc(CC2SC(=O)NC2=O)cc1)c1ccccn1 (stereo unspecified) [ROSIGLITAZONE]
Activity (3T3-L1 [11]): Active
Activity (3T3-L1 [12]): 450.32%

C=C(C)[C@H]1Cc2c(cc(O)c3c2O[C@]2(CC=C(C)C)c4ccc(O)cc4O[C@]2(O)C3=O)O1
Activity (3T3-L1 [1]): inactive

CC(C)=CC[C@]12Oc3cc4c(c(O)c3C(=O)[C@@]1(O)Oc1cc(O)ccc12)C[C@@H](O)C(C)(C)O4
Activity (3T3-L1 [1]): inactive

C=CC(C)(C)c1c(O)cc(O)c2c(=O)c(CC=C(C)C)c(-c3ccc(O)cc3O)oc12 [NIGRASIN I]
Activity (3T3-L1 [2]): 317.18%
Activity (3T3-L1 [3]): Active
Activity (3T3-L1 [4]): Active
Activity (3T3-L1 [5]): 250.63%
Activity (3T3-L1 [1]): Active
Activity (3T3-L1 [6]): Active
Activity (3T3-L1 [7]): Active
Activity (3T3-L1 [8]): Active
Activity (3T3-L1 [9]): 179.84%
Activity (3T3-L1 [10]): Active

C=C(C)[C@@H]1Cc2c(cc(O)c3c2O[C@]2(CC=C(C)C)c4ccc(O)cc4O[C@]2(O)C3=O)O1
Activity (3T3-L1 [1]): inactive

C=C(C)C(O)CC/C(C)=C/CC/C(C)=C/C[C@@]12Oc3cc(O)cc(O)c3C(=O)[C@]1(O)Oc1cc(O)ccc12 (stereo partly specified)
Activity (3T3-L1 [1]): inactive
